Assay [1] concerns the target Recombinant TryR from T. brucei (Trypanosoma brucei brucei, UniProt P39051). The assay is described as follows: DTNB-coupled colourimetric TryR screening/potency assay. The assay is classed as biochemical.
The test system of assay [2] is bloodstream form T. brucei brucei single marker. The assay is described as follows: Trypanosome growth assay. The format is cell-based. The conditions noted are these: Trypanosoma brucei, 73 h, read-out: EC50 Parasite. An outline of the steps: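 Bloodstream-form T. b. brucei single marker in HMI9-T with 10% FCS, 2000 cells/well, added to plates pre-stamped with test compound; media-only column as blank. Ten points from 15 μm to 0.5 nm or 50 μm to 2 nm; final DMSO 0.5%. Incubated 69 h at 37°C, 5% CO2, then resazurin (final 50 μm) for 4 h; fluorescence at ex 528/em 590 nm.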

For another assay, the target named is TryR (Trypanosoma brucei brucei, UniProt P39051). As to the kind of experiment: Mode of inhibition studies on TryR. The conditions noted are these: for Inhibitor constants Ki′: T[S]2 varied, mixed inhibition, second constant; for Mode of inhibiton: TryR, global nonlinear fit of 1/v vs 1/[S] data. The assay is classed as biochemical. Summed up:
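TryR with 150 μm NADPH, 50 μm DTNB, 20 mU/mL enzyme in 40 mm HEPES, 1 mm EDTA, pH 7.4. Three test-compound levels plus an inhibitor-free row. Started with T[S]2 over 12 points, 500 to 5.8 μm. NADPH was also varied at fixed T[S]2. Rates from linear A412 rise, inspected as 1/v vs 1/[S], then globally fitted to competitive, mixed or uncompetitive equations.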

Assay [3] concerns the target T1, human glutathione reductase (Homo sapiens, UniProt P00390).
T1 sequence (P00390 44-522): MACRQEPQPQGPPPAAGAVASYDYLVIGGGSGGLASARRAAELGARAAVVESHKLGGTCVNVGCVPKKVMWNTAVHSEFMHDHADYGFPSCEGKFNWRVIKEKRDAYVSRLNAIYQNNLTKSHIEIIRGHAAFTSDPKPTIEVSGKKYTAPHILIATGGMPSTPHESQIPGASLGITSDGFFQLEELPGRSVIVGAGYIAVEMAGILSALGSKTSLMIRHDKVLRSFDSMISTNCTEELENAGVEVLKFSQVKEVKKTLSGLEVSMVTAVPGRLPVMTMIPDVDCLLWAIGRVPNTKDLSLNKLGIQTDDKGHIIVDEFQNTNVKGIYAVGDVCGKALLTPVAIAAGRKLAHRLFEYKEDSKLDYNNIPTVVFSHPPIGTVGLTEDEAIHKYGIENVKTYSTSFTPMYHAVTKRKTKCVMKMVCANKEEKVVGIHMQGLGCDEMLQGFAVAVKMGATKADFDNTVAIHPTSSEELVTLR
As to the kind of experiment: Glutathione reductase. The format is biochemical.

One may read the IC50 as the concentration at which inhibition is half-maximal. As usually defined, the EC50 is the concentration that produces a half-maximal response. As a reminder, the Ki is the equilibrium dissociation constant of an inhibitor or competing ligand from its target. Lower therefore signals a stronger hold on the target.

Chain of Recombinant TryR from T. brucei (P39051 whole entry): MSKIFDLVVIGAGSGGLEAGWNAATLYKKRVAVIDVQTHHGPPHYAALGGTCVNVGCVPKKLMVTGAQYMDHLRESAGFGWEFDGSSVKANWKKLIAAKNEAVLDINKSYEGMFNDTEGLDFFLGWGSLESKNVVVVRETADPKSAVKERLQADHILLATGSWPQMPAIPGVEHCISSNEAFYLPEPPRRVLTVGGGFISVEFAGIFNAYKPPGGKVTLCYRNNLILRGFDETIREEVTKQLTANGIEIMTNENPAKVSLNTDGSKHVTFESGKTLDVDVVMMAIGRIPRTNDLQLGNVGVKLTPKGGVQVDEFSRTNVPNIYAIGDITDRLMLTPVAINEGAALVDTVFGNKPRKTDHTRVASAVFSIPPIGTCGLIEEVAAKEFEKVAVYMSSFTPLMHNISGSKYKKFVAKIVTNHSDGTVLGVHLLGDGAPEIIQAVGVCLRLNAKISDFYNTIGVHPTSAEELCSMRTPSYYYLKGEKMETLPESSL
Chain of TryR (P39051 whole entry): as above

As for `CNCCNC(=O)c1cc(-c2ccc(C)o2)nc2ccc(Br)cc12` [Compound 2, 6-Bromo-N-(2-(methylamino)ethyl)-2-(5-methylfuran-2-yl)quinoline-4-carboxamide], the IC50 in assay [1] came to 1.1 µM. Further, the EC50 in assay [2] was found to be 6 µM.
Consider `CN(C)CCNC(=O)c1cc(-c2ccco2)nc2ccc(Br)cc12` [Compound 20, 6-Bromo-N-(2-(dimethylamino)ethyl)-2-(furan-2-yl)quinoline-4-carboxamide], for which, in assay [1], the IC50 was 32.4 µM.
As for `Cc1ccc(-c2cc(C(=O)NCC[N+](C)(C)C)c3cc(Br)ccc3n2)o1` [Compound 3, 6-Bromo-N,N,N-trimethyl-2-(2-(5-methylfuran-2-yl)quinoline-4-carboxamido)ethanaminium iodide], the IC50 in assay [1] amounted to 1.2 µM. For the same compound, the EC50 in assay [2] is above 50 µM.
On to `Cc1ccc(-c2cc(C(=O)NCCN(C)C)c3ccccc3n2)o1` [Compound 12, N-(2-(Dimethylamino)ethyl)-2-(5-methylfuran-2-yl)quinoline-4-carboxamide], for which, in assay [1], the half-maximal inhibitory concentration (IC50) stood at 14.4 µM. Besides, the concentration giving a half-maximal response (EC50) in assay [2] came out at 32.1 µM.
As for `Cc1ccc(-c2cc(C(=O)NCCN(C)C)c3cc(F)ccc3n2)o1` [Compound 26, N-(2-(dimethylamino)ethyl)-6-fluoro-2-(5-methylfuran-2-yl)quinoline-4-carboxamide], the concentration for half-maximal inhibition (IC50) in assay [1] is above 100 µM.
Same read-out and setting: next, `Cc1ccc(-c2cc(C(=O)NCCN(C)C)c3cc(Cl)ccc3n2)o1` [Compound 8, 6-Chloro-N-(2-(dimethylamino)ethyl)-2-(5-methylfuran-2-yl)quinoline-4-carboxamide]: 3.1 µM; `Cc1ccc(-c2cc(C(=O)NCCN(C)C)c3cc(Br)ccc3n2)s1` [Compound 22, 6-Bromo-N-(2-(dimethylamino)ethyl)-2-(5-methylthiophen-2-yl)quinoline-4-carboxamide]: above 100 µM; `Cc1ccc(-c2cc(C(=O)NCCc3ccccc3)c3cc(Br)ccc3n2)o1` [Compound 25, 6-bromo-2-(5-methylfuran-2-yl)-N-phenethylquinoline-4-carboxamide]: above 100 µM.
For `Cc1ccc(-c2cc(C(=O)NCCN(C)C)c3cc(Br)ccc3n2)o1` [Compound 1, 6-Bromo-N-(2-(dimethylamino)ethyl)-2-(5-methylfuran-2-yl)quinoline-4-carboxamide], the half-maximal inhibitory concentration (IC50) in assay [1] came out at 1.7 µM. Further, on TryR, the affinity, expressed as Ki, was 1.6 ± 0.2 µM; the “Inhibitor constants Ki′” value was 3.2 ± 0.3 µM; the Mode of inhibiton entry is reported as “linear mixed”. In assay [3], this compound had an IC50 above 100 µM. For the same compound, the EC50 in assay [2] came to 10.3 µM.
Consider `Cc1ccc(-c2cc(C(=O)NCCN3CCOCC3)c3cc(Br)ccc3n2)o1` [Compound 4, 6-Bromo-2-(5-methylfuran-2-yl)-N-(2-morpholinoethyl)quinoline-4-carboxamide], for which the IC50 in assay [1] came out at 4.2 µM. At TryR, the inhibitory constant (Ki) stood at 3 ± 0.2 µM, the “Inhibitor constants Ki′” value worked out at 4.3 ± 0.3 µM and the Mode of inhibiton result is listed as “linear mixed”. Further, the half-inhibitory concentration (IC50) in assay [3] worked out at 74.2 µM. Moreover, the EC50 in assay [2] came out at 25.6 µM.
Take `Cc1ccc(-c2cc(C(=O)NCCN(C)C)c3ccc(Br)cc3n2)o1` [Compound 9, 7-Bromo-N-(2-(dimethylamino)ethyl)-2-(5-methylfuran-2-yl)quinoline-4-carboxamide]: in assay [1], the IC50 was found to be 5.7 µM.
Consider `Cc1ccc(-c2cc(C(=O)NCc3ccccn3)c3cc(Br)ccc3n2)o1` [Compound 5, 6-Bromo-2-(5-methylfuran-2-yl)-N-(pyridin-2-ylmethyl)quinoline-4-carboxamide], for which, in assay [1], the IC50 was 4.7 µM. On TryR, the Ki turned out to be 2 ± 0.1 µM, the “Inhibitor constants Ki′” value turned out to be 3.0 ± 0.2 µM and the Mode of inhibiton result is given as “linear mixed”. Moreover, 33.4 µM corresponded to half-maximal inhibition in assay [3] (IC50). Besides, in assay [2], the half-maximal effective concentration (EC50) turned out to be 18.7 µM.
For `Cc1ccc(-c2cc(C(=O)NCCN(C)C)c3cccc(Br)c3n2)o1` [Compound 10, 8-Bromo-N-(2-(dimethylamino)ethyl)-2-(5-methylfuran-2-yl)quinoline-4-carboxamide], the IC50 in assay [1] came to 5.8 µM. Besides, the half-maximal effective concentration (EC50) in assay [2] was determined as 19.2 µM.
As to `Cc1ccc(-c2cc(C(=O)NCc3ccccc3)c3cc(Br)ccc3n2)o1` [Compound 15, N-Benzyl-6-bromo-2-(5-methylfuran-2-yl)quinoline-4-carboxamide], the half-maximal inhibitory concentration (IC50) in assay [1] is above 100 µM.
Consider `Cc1ccc(-c2cc(C(=O)NCc3ccccn3)c3ccccc3n2)o1` [Compound 11, 2-(5-Methylfuran-2-yl)-N-(pyridin-2-ylmethyl)quinoline-4-carboxamide], for which the half-maximal inhibitory concentration (IC50) in assay [1] was 12.1 µM.

For the origin of these results see article PMC2855869 (Chemmedchem, 2009).
